According to ChEMBL document CHEMBL1208776, “Design, synthesis and evaluation of a novel double pro-drug: INX-08189. A new clinical candidate for hepatitis C virus” (Bioorg Med Chem Lett, 2010):

Tests used:
Hepatitis C virus = test: Antiviral activity against HCV genotype 1b in Huh7 cells assessed as inhibition of viral replication by cell-based replicon assay; format: functional, organism-based, Hepacivirus hominis; conditions: Huh-7
[1] = Cytotoxicity against human HuH7 cells; format: cell-based, Huh-7
Carboxypeptidase A = test: Half life in carboxypeptidase A assay
[2] = (§1) Permeability across human Caco-2 cells from apical to basolateral side in human Caco2 cell membrane; format: ADME, cell-based; conditions: read-out: permeability
How it was run: (§2)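 Caco-2 monolayers were grown for 27 days (resistance 600 ohms/cm²). Apical-to-basal transport was measured as % transported in 80 min, with permeability expressed in cm/s.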

Caco-2 = test: as §1; format: ADME, cell-based; how it was run: as §2
Hepatocyte = test: Cmax in primary human hepatocytes after 2uM treatment; format: ADME, cell-based
How it was run: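 Primary human hepatocytes were incubated with 2 µM compound. Intracellular 2′-C-methyl guanosine triphosphate was measured over 48 h and expressed as pmol/10⁶ cells. Cmax and decay half-life were estimated from the time course.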

[3] = human, HuH7 cells, read-out: CC50

| Structure (SMILES) | EC50 (Hepatitis C virus) [nM] | EC90 (Hepatitis C virus) [nM] | CC50 ([1]; Homo sapiens, Huh-7) [µM] | half-life (Carboxypeptidase A) [min] | Papp A→B [2] [×10⁻⁶ cm/s] | CC50 [1, 3] [µM] | permeability (Caco-2) [%] | Cmax_triphosphate (Hepatocyte) [pmol/10^6cells] |
| --- | --- | --- | --- | --- | --- | --- | --- | --- |
| COc1nc(N)nc2c1ncn2[C@@H]1O[C@H](COP(=O)(N[C@H](C)C(=O)OCC(C)(C)C)Oc2cccc3ccccc23)[C@@H](O)[C@@]1(C)O (stereo partly drawn) | 240 | 580 | 51 |  |  |  |  |  |
| COc1nc(N)nc2c1ncn2[C@@H]1O[C@H](COP(=O)(N[C@@H](CC(C)C)C(=O)OCC(C)(C)C)Oc2cccc3ccccc23)[C@@H](O)[C@@]1(C)O (stereo partly drawn) | 70 | 230 | 14 |  |  |  |  |  |
| COc1nc(N)nc2c1ncn2[C@@H]1O[C@H](COP(=O)(N[C@@H](CCSC)C(=O)OCC(C)(C)C)Oc2cccc3ccccc23)[C@@H](O)[C@@]1(C)O (stereo partly drawn) | 60 | 190 | 28 |  |  |  |  |  |
| COc1nc(N)nc2c1ncn2[C@@H]1O[C@H](CO[P@](=O)(N[C@@H](C)C(=O)OCC(C)(C)C)Oc2cccc3ccccc23)[C@@H](O)[C@@]1(C)O |  |  |  | 17 |  |  |  |  |
| COc1nc(N)nc2c1ncn2[C@@H]1O[C@H](CO)[C@@H](O)[C@@]1(C)O [BETA-2'-C-METHYL-6-O-METHYL GUANOSINE] | 5200 | 21000 | > 100 |  |  |  |  |  |
| COc1nc(N)nc2c1ncn2[C@@H]1O[C@H](COP(=O)(N[C@@H](C)C(=O)OCc2ccccc2)Oc2cccc3ccccc23)[C@@H](O)[C@@]1(C)O (stereo partly drawn) | 30 | 100 | 12 |  | 4.02 |  |  |  |
| COc1nc(N)nc2c1ncn2[C@@H]1O[C@H](COP(=O)(N[C@@H](C)C(=O)OC2CCCCC2)Oc2cccc3ccccc23)[C@@H](O)[C@@]1(C)O (stereo partly drawn) | 30 | 90 | 6 |  |  |  |  |  |
| COc1nc(N)nc2c1ncn2[C@@H]1O[C@H](COP(=O)(N[C@@H](C)C(=O)OCCC(C)(C)C)Oc2cccc3ccccc23)[C@@H](O)[C@@]1(C)O (stereo partly drawn) | 20 | 80 | 14 |  |  |  |  |  |
| COc1nc(N)nc2c1ncn2[C@@H]1O[C@H](CO[P@@](=O)(N[C@@H](C)C(=O)OCC(C)(C)C)Oc2cccc3ccccc23)[C@@H](O)[C@@]1(C)O |  |  |  | 20 |  |  |  |  |
| CC[C@H](C)[C@H](NP(=O)(OC[C@H]1O[C@@H](n2cnc3c(OC)nc(N)nc32)[C@](C)(O)[C@@H]1O)Oc1cccc2ccccc12)C(=O)OCC(C)(C)C (stereo partly drawn) | 860 | 2530 | 18 |  |  |  |  |  |
| CCCOC(=O)[C@H](C)NP(=O)(OC[C@H]1O[C@@H](n2cnc3c(OC)nc(N)nc32)[C@](C)(O)[C@@H]1O)Oc1cccc2ccccc12 (stereo partly drawn) | 30 | 100 | 13 |  |  |  |  |  |
| COc1nc(N)nc2c1ncn2[C@@H]1O[C@H](COP(=O)(N[C@@H](C)C(=O)OCC(C)(C)C)Oc2cccc3ccccc23)[C@@H](O)[C@@]1(C)O (stereo partly drawn) [BMS-986094] | 10 | 40 |  |  |  | 7 | 2.7 | 80 |
| COc1nc(N)nc2c1ncn2[C@@H]1O[C@H](COP(=O)(N[C@@H](C)C(=O)OC(C)C)Oc2cccc3ccccc23)[C@@H](O)[C@@]1(C)O (stereo partly drawn) | 540 | 1700 | > 100 |  |  |  |  |  |
| COc1nc(N)nc2c1ncn2[C@@H]1O[C@H](COP(=O)(N[C@H](C(=O)OCC(C)(C)C)C(C)C)Oc2cccc3ccccc23)[C@@H](O)[C@@]1(C)O (stereo partly drawn) | 190 | 640 | 33 |  |  |  |  |  |
| COc1nc(N)nc2c1ncn2[C@@H]1O[C@H](COP(=O)(N[C@@H](C)C(=O)OC2CCCC2)Oc2cccc3ccccc23)[C@@H](O)[C@@]1(C)O (stereo partly drawn) | 30 | 80 | 9 |  |  |  |  |  |
| C[C@H](NP(=O)(OC[C@H]1O[C@@H](n2cnc3c(=O)[nH]c(N)nc32)[C@](C)(O)[C@@H]1O)Oc1cccc2ccccc12)C(=O)OCC(C)(C)C (stereo partly drawn) | 72 | 270 |  |  |  | > 100 | < 0.5 |  |
